From paper PMC4618641 (Pharmacology Research & Perspectives, 2015)
“Also recorded” adds a separate entry of the source.

Columns and labels:
[1] = system: DU145TXR cells; assay: Potentiation assay; type: cell-based, human; conditions: 10 nmol/L - 25 μmol/L inhibitor, 48 h
Procedure, shortened: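 Paclitaxel-selected DU145TXR (maintained in 10 nmol/L paclitaxel) seeded, then after 48 h co-treated 48 h with 500 nmol/L paclitaxel plus inhibitor at 10 nmol/L–25 μmol/L (400X DMSO solutions), triplicate wells; parallel run without paclitaxel. MTT read at 570 minus 720 nm. Survival relative to DMSO-treated wells without inhibitor; ≥6 replicates from ≥2 experiments. PC50 from a four-parameter variable-slope fit.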

[2] = system: DU145TXR cells; assay: Dose-dependent sensitization to paclitaxel; type: cell-based, human; conditions: for Synergy with paclitaxel (isobologram): DU145TXR, 5, 10, 25 μmol/L compound
[3] = system: P-gp; conditions: ref Brewer et al. [2014]; cited from earlier work
[4] = system: DU145 cells; assay: Intrinsic cytotoxicity assay; type: cell-based, human; conditions: for IC50: Homo sapiens, DU-145, 48 h, read-out: IC50 (compound alone, estimated)
Procedure, shortened: (§1)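 Cells seeded at 2 × 10^4 cells/mL, grown 48 h, then exposed 48 h to test compound at 0.05–50 μmol/L from 200X DMSO solutions, with DMSO controls (n = 12/plate). PBS rinse, then fresh medium for 24 h and MTT for 4 h; A570 minus A720, blank subtracted. Survival is relative to DMSO; ≥6 replicates, ≥2 experiments. IC50 from a four-parameter fit constrained 0–100. HFL1 grown in F-12K on collagen-treated surfaces.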

[5] = system: P-gp; conditions: in the presence of the transport substrate verapamil; ref Brewer et al. [2014]; cited from earlier work
[6] = system: HFL1 cells; assay: Intrinsic cytotoxicity assay; type: cell-based, human; conditions: for Decrease in cell viability: HFL1, 25 μmol/L compound, not shown; for IC50: Homo sapiens, HFL1, 48 h, read-out: IC50 (compound alone, estimated)
Procedure, shortened: as §1

[7] = system: DU145TXR cells; assay: Intrinsic cytotoxicity assay; type: cell-based, human; conditions: for IC50: Homo sapiens, 48 h, read-out: IC50 (compound alone, estimated)
Procedure, shortened: as §1

[8] = system: DU145TXR cells; assay: Reversal of resistance to doxorubicin; type: cell-based, human; conditions: 25 μmol/L compound, data not shown
[9] = system: DU145 human prostate cancer cells; assay: MTT cell viability assay, chemotherapeutics on naïve DU145; type: cell-based
Procedure, shortened: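 DU145 in RPMI-1640 with 10% FBS, seeded at 2 × 10^4 cells/mL, then after 48 h given a paclitaxel (or doxorubicin) range from 400X DMSO dilutions for 48 h. PBS rinse, fresh medium 24 h, then MTT 4 h; formazan dissolved in DMSO, read at 570 minus 720 nm. Survival relative to DMSO controls (n = 12/plate); ≥9 replicates from ≥3 experiments.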

[10] = system: DU145TXR cells; assay: MTT cell viability assay, chemotherapeutics on multidrug-resistant DU145TXR; type: cell-based, human

COC(=O)c1ccc(C(c2c(O)oc3ccccc3c2=O)c2c(O)oc3ccccc3c2=O)cc1 [Compound 19, methyl 4-[bis(2-hydroxy-4-oxochromen-3-yl)methyl]benzoate]
Effect on sensitivity of DU145TXR to 500 nmol/L paclitaxel [1]: no apparent effect
Effect on sensitivity of DU145TXR to 500 nmol/L paclitaxel ([1]; listed as compound 19): no effect on the toxicity of paclitaxel
Effect on cell viability in sensitization experiments ([2]; DU145TXR, paclitaxel, 5, 10, 25 μmol/L compound): did not show any effect on cell viability
Effect on nucleotide binding (ESR, SL-ATP) [3]: directly interfered with nucleotide binding
IC50 [4]: 99 µM
Inhibition of verapamil-stimulated ATP hydrolysis [5]: inhibit ATP hydrolysis

Cc1cc(C)c(-c2cc(NC(=O)CSc3n[nH]c(C4CC4)n3)n(-c3ccccc3)n2)cc1C [Compound 29, 2-[(5-cyclopropyl-1H-1,2,4-triazol-3-yl)sulfanyl]-N-[2-phenyl-5-(2,4,5-trimethylphenyl)pyrazol-3-yl]acetamide]
Decrease in cell viability [6]: 35%
IC50 [6]: 42 µM
Effect on sensitivity of DU145TXR to 500 nmol/L paclitaxel [1]: strongly affected the sensitivity
Synergy with paclitaxel (isobologram) [2]: strong synergistic effect
IC50 [7]: 39 µM
Effect on nucleotide binding (ESR, SL-ATP) [3]: did not affect nucleotide-binding characteristics
IC50 [4]: 34 µM
Resensitization to doxorubicin [8]: resensitized the MDR prostate cancer cells to doxorubicin to levels that are comparable with the naïve DU145 cell line
Inhibition of verapamil-stimulated ATP hydrolysis [5]: inhibit ATP hydrolysis

CCC(C(=O)N1CCN(c2ccc(OC)cc2)CC1)n1nc(C)c2sc3ccccc3c2c1=O (centres unmarked) [Compound 34, 2-[1-[4-(4-methoxyphenyl)piperazin-1-yl]-1-oxobutan-2-yl]-4-methyl-[1]benzothiolo[2,3-d]pyridazin-1-one]
Decrease in cell viability [6]: 23%
IC50 [6]: 133 µM
Effect on sensitivity of DU145TXR to 500 nmol/L paclitaxel [1]: strongly affected the sensitivity
Synergy with paclitaxel (isobologram) [2]: strong synergistic effect
IC50 [7]: 412 µM
Effect on nucleotide binding (ESR, SL-ATP) [3]: directly interfered with nucleotide binding
IC50 [4]: 44 µM
Resensitization to doxorubicin [8]: resensitized the MDR prostate cancer cells to doxorubicin to levels that are comparable with the naïve DU145 cell line
Inhibition of verapamil-stimulated ATP hydrolysis [5]: inhibit ATP hydrolysis

CCOC(=O)C1(CCCc2ccccc2)CCCN(C(=O)c2ccc3c(c2)OCO3)C1 (centres unmarked) [Compound 45, ethyl 1-(1,3-benzodioxole-5-carbonyl)-3-(3-phenylpropyl)piperidine-3-carboxylate]
Decrease in cell viability [6]: 13%
IC50 [6]: 62 µM
Effect on sensitivity of DU145TXR to 500 nmol/L paclitaxel [1]: strongly affected the sensitivity
Synergy with paclitaxel (isobologram) [2]: strong synergistic effect
Cells killed ([7]; DU145TXR, 25 μmol/L compound, not shown): 36%
IC50 [7]: 107 µM
Effect on nucleotide binding (ESR, SL-ATP) [3]: directly interfered with nucleotide binding
Cells killed ([4]; DU145, 25 μmol/L compound, not shown): 31%
IC50 [4]: 41 µM
Resensitization to doxorubicin [8]: resensitized the MDR prostate cancer cells to doxorubicin to levels that are comparable with the naïve DU145 cell line
Inhibition of verapamil-stimulated ATP hydrolysis [5]: inhibit ATP hydrolysis

CC(=O)O[C@H]1C(=O)[C@@]2(C)[C@H]([C@H](OC(=O)c3ccccc3)[C@]3(O)C[C@H](OC(=O)[C@H](O)[C@@H](NC(=O)c4ccccc4)c4ccccc4)C(C)=C1C3(C)C)[C@]1(OC(C)=O)CO[C@@H]1C[C@@H]2O [Paclitaxel, paclitaxel]
Survival at 500 nmol/L paclitaxel [9]: < 10%
Survival at 500 nmol/L paclitaxel ([10]; DU145TXR): > 85%
IC50 ([10]; read-out: IC50 of chemotherapeutic alone, DU145TXR, 48 h incubation, MTT): 3.76 µM

COc1ccc(CCN(C)CCCC(C#N)(c2ccc(OC)c(OC)c2)C(C)C)cc1OC (centres unmarked) [Verapamil, verapamil, reference compound]
IC50 [7]: 207 µM
IC50 [4]: 75 µM

COc1cccc2c1C(=O)c1c(O)c3c(c(O)c1C2=O)C[C@@](O)(C(=O)CO)C[C@@H]3O[C@H]1C[C@H](N)[C@H](O)[C@H](C)O1 [doxorubicin]
Fold resistance (IC50 DU145TXR / IC50 DU145) ([10]; DU145TXR compared to DU145): over eightfold; also recorded: about eightfold
